An excerpt weighted towards active compounds, which were near 4.8% of everything screened.
T cruzi repl: T. cruzi replication inhibition. inhibition, % (concentration not given with the values). hit rate 1.4% among 300,000. T. cruzi beta-gal in NIH3T3, luminescence, 90 h;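 active = mean inhibition across valid replicates above about 55%, limit read from the data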;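 note: signal also drops with host cell toxicity which is not excluded here; 0% = plate median of DMSO wells and 100% = zero luminescence signal; higher percent means less beta-gal luminescence so fewer parasites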
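assay system = mouse NIH/3T3 fibroblasts infected with β-gal-expressing T. cruzi Tulahuen C4 | input = 5,000 NIH/3T3 host cells per well | buffer or medium = DMEM plus 2% FBS | timing = 3 h host attachment, then at least 90 h co-culture | measured by = GalScreen luminescence, 60 min | evaluation = luminescence reflecting intracellular parasite burden, expressed as percent inhibition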
WT yeast gro inh: growth inhibition of WT yeast, mitochondrial fusion screen; hit rate 2.1% among 190,000; inhibition, % at 10 µM; mitochondrial fusion phenotypic screen, WT strain; in the data active = inhibition above about 58%; tested in S. cerevisiae
Efflux pump inh: antifungal efflux pump inhibition, Nile Red retention. inhibition, % at 10 µM. AID 485275. hit rate 0.44% among 330,000. S. cerevisiae Candida pump triplex;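 active = plate passing quality check with inhibition over a set limit, or well fluorescence over plate mean plus 4 SD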;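 note: Nile Red retained in pooled yeast measured as flow cytometry median fluorescence; 0% = buffer negative control and 100% = Enniatin B positive control; higher means more Nile Red kept so more efflux inhibition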
CSC inhib: cancer stem cell inhibition | hit rate 1.1% among 300,000 | inhibition, % at 7.5 µM | AID 2717 | cancer stem cell-like cells viability, luminescence; in the data active = inhibition above about 75%; tested in HMLE shEcad cells
Mot1-301 SUMO: blocks SUMOylation pathway, rescuing yeast Mot1-301 growth | S. cerevisiae Mot1-301 growth rescue, ATP luminescence, 38.5C; percent above DMSO median, 100 means doubled | growth rescue, % at 18.8 µM | hit rate 1% among 320,000 | AID 2716;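 active = every valid replicate shows activation above 250% relative to neutral control wells; inactive = the rest, any valid replicate at or below 250%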;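 note: OY570 slx delta 5 strain wells were the positive control but not used for scaling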
Beta apoptosis: blocks beta cell apoptosis. INS-1E cytokine-induced death, ATP luminescence, 48 h; percent of positive-control rescue, neutral wells zero. protection from apoptosis, % (concentration not given with the values). hit rate 0.8% among 300,000;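 active = Every replicate reaches about 75%, or at least half do and their mean reaches it too, limit read from the data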;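 note: 0% = cytokine-treated negative control wells and 100% = positive control rescue; higher means more ATP so stronger rescue from cytokine killing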
An asterisk follows results filed as active; / = not tested or not shown; + = active, no number.

SMILES	T cruzi repl	WT yeast gro inh	Efflux pump inh	CSC inhib	Mot1-301 SUMO	Beta apoptosis
c1ccc(COc2cccc(CNCc3cccnc3)c2)cc1	61.5*	1.9	0.0	3.1	10.6	/
N#C/C(=C(/O)c1ccc([N+](=O)[O-])o1)c1nc2ccccc2[nH]1	27.4	/	0.0	59.9	3.4	-3.5
N#CC1=C(N)Oc2cc3ccccc3cc2C1c1cccnc1 (stereo not given)	0.0	-4.5	0.1	59.4	/	-2.5
CS(=O)(=O)c1ccc2nc(NC(=O)CN3CCC(Cc4ccccc4)CC3)sc2c1	3.5	/	0.0	-4.7	293.8*	/
CC(=O)c1ccc(N(CC(=O)NC2CCCC2)C(=O)CNC(=O)c2ccco2)cc1	13.4	/	0.1	-6.1	7.9	1.5
CC(C)N(Cc1nc(-c2ccc(Cl)cc2)no1)C(=O)CN(C)S(=O)(=O)c1ccc(Cl)cc1	55.6*	43.7	-0.1	-0.2	-16.7	-2.3
Cc1ccc(CNC(=O)CN2C(=O)CSc3ccc(S(=O)(=O)N4CCCCC4)cc32)cc1	0.9	/	0.1	-11.3	323.3	-1.8
CN(C)CCCN(C(=O)c1ccco1)c1nc2c(F)cc(F)cc2s1	57.1*	-7.1	0.5	-8.2	11.1	-1.8
C(=C\c1ccco1)/C1=NN(c2ccccc2)C(c2ccco2)C1 (stereo not given)	-8.9	21.7	1.4*	27.8	23.7	8.9
Fc1ccccc1/C=N/Nc1nc(-c2ccccn2)nc2ccccc12	55.4*	/	0.1	36.5	-11.6	104.9*
Cc1cc(C(=O)Nc2ccc3nc(C)sc3c2)c2ccccc2n1	-14.3	/	0.1	0.9	335.7	0.4
CCOC(=O)C1CCCN(c2c(C(=O)c3ccccc3)cnc3ccccc23)C1 (stereo not given)	-0.5	58.8*	0.5	5.8	-9.5	-1.7
C/C=C/c1ccc(OCCCCN2CCN(CC)CC2)c(OC)c1	17.2	-3.4	-0.1	-12.0	137.9	0.5
C=C1C(=O)[C@@]23[C@H](O)C[C@@H]4C(C)(C)CC[C@H](O)[C@@]4(C)[C@@H]2CC[C@@H]1[C@H]3O	40.4	-11.8	-0.1	3.0	16.8	98.6*
Cc1cc(NC(=O)CCN2C(=O)C3C4CCC(C4)C3C2=O)c(C)cc1Br (stereo not given)	-8.8	14.3	-0.1	-5.3	340.2	1.1
Cc1cccc(C)c1NC(=S)N(CCN(C)C)C(C)c1ccccn1 (stereo not given)	3.3	6.5	0.0	-3.1	7.9	-4.6
O=C(CCCn1cnc([N+](=O)[O-])n1)Nc1ccc(Cl)c(Cl)c1	82.3*	-9.3	0.0	2.2	-3.1	-0.1
CN(C(=O)COC(=O)c1nn(C)c(=O)c2ccccc12)c1c(N)n(Cc2ccccc2)c(=O)[nH]c1=O	-6.5	/	0.0	-11.3	-10.7	-6.4
COC(=O)c1cc(=O)n(Cc2ccc(OC)c(OC)c2)c(=Nc2ccc(F)cc2)s1	47.0	13.9	0.2	96.9*	6.2	-14.9
CC1(C)C2CC=C(/C=N/NC(=S)NCCc3ccccc3)C1C2 (stereo not given)	5.7	66.2*	0.0	12.1	-5.1	6.9
CCC(C)(C)n1nnnc1C(c1ccncc1)N1CCC(Cc2ccccc2)CC1 (stereo not given)	65.3*	4.8	-0.1	1.5	30.1	2.8
CC(=O)Nc1ccccc1OCC(=O)c1cc(C)n(Cc2cccs2)c1C	-45.4	11.2	-0.2	36.8	-15.7	110.7*
Cc1ccc(CN(C(=O)COc2cccc(C)c2C)C2CCS(=O)(=O)C2)o1 (stereo not given)	-7.0	/	-0.4	-11.7	-2.8	-0.5
Cc1ccc(-c2ccc(/C=C3\C(=O)ON=C3c3ccccc3)o2)c([N+](=O)[O-])c1	-11.6	36.3	0.2	5.0	8.1	92.3*
COc1ccc(C(=O)Oc2cc(C)c(CN3CCOCC3)cc2C)cc1OC	8.2	/	0.0	-5.6	-15.9	0.9
SMILES	T cruzi repl	WT yeast gro inh	Efflux pump inh	CSC inhib	Mot1-301 SUMO	Beta apoptosis
CC(=O)C1=C(c2ccccc2)NC(=O)NC1c1ccccc1OCC#N (stereo not given)	-1.2	-6.3	0.1	/	0.1	/
CCOc1ccc(-c2cc(N)n(S(=O)(=O)c3ccc(OC)c(OC)c3)n2)cc1	-13.4	-12.2	0.3	7.0	3.0	2.3
COc1ccc(C(=O)N[C@H](C(=O)Nc2nc3c(s2)CCCC3)C(C)C)cc1	5.5	-5.2	0.0	2.3	/	-5.7
Cc1ccc2nc(N(CCCN(C)C)C(=O)c3cc(-c4cccs4)nc4ccccc34)sc2c1	33.1	/	-0.1	103.3*	-11.0	21.1
O=C(Nc1ccccc1N1CCCC1)c1ccc([N+](=O)[O-])cc1Cl	56.5*	-9.8	0.5	4.5	-10.6	-0.2
Cc1ccn2c(CNCC3COCCO3)c(C(=O)N3CCCCCC3)nc2c1 (stereo not given)	10.0	/	0.0	4.8	-9.8	-8.2
C=CCCN(Cc1ccccc1)S(=O)(=O)c1cc(Br)ccc1Br	/	/	0.0	43.3	3.5	3.1
Cc1cc(OCC(=O)NCC2CCC(C(=O)O)CC2)c2c(C)c(Cc3ccccc3)c(=O)oc2c1 (stereo not given)	-14.8	/	-0.1	-7.8	-8.1	/

Compound activity deposited in PubChem by several laboratories.
